Experimental data: ChEMBL document CHEMBL1156262, “Substituted benzothiophene or benzofuran derivatives as a novel class of bone morphogenetic protein-2 up-regulators: synthesis, structure-activity relationships, and preventive bone loss efficacies in senescence accelerated mice (SAMP6) and ovariectomized rats” (J Med Chem, 2010)
Calls of active or inactive are those of the source. No cut-off for these calls is given here.

Experiments:
[1] = Induction of BMP2 expression in mouse calcarial MC3T3-E1 cells stably transfected with mouse BMP2 promotor-luciferase assessed as upregulation rate at 4 uM; type: functional, cell-based
Method in brief: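 Reporter assay in murine calvarial MC3T3-E1 cells stably carrying the mouse BMP-2 promoter fused to firefly luciferase (pGL4BMP-2). Cells grown in DMEM with 10% heat-inactivated FBS at 37 °C and 5% CO2. Test compounds at 4.0 μM; lovastatin at 0.4 μM as positive control; 0.1% DMSO as negative control. Up-regulation rate = (RLU of test − RLU of negative control)/RLU of negative control × 100.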

Mus musculus [2] = test: Induction of bone formation in SAMP6 mouse right femora assessed as average osteoid width at 30 mg/kg/day, po measured after 3 months by bone histomorphometry; type: functional
Method in brief: (§1)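 SAMP6 mice, 5 months old, n = 5 per group (3 male, 2 female), randomized by initial BMD. Given compound in 0.5% methylcellulose by gavage daily for 3 months. Proximal third of the right femur fixed in 4% paraformaldehyde, cut as undecalcified sections, and scored by image analysis for histomorphometry.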

Mus musculus [3] = test: Induction of bone mineral density in SAMP6 mouse assessed as whole body BMD at 10 mg/kg/day, po measured after 2 months; type: functional, organism-based; details: 30 mg/kg, in the assay text read “30 mg/kg/day” for “10 mg/kg/day”
Method in brief: (§2)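 SAMP6 mice, 5 months old, n = 5 per group, given compound in 0.5% methylcellulose by gavage daily. Dual-energy X-ray absorptiometry under pentobarbital anaesthesia (50 mg/kg ip), animals prone, at 0, 4, 8 and 12 weeks of treatment. Regions of interest were whole body, spine and left hind leg.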

Mus musculus [4] = test: Induction of bone mineral density in SAMP6 mouse assessed as whole body BMD at 30 mg/kg/day, po measured after 2 months; type: functional, organism-based; method in brief: as §2
Mus musculus [5] = test: Toxicity in SAMP6 mouse assessed as pathological changes in kidney at 30 mg/kg/day, po after 3 months by histomorphology; type: organism-based; parameters: route oral; details: in vivo
Method in brief: (§3)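 SAMP6 mice, n = 5 per group, dosed orally at 30 mg/kg/day in 0.5% methylcellulose for 3 months. Heart, liver, spleen, lung and kidney harvested, weighed and examined histologically. Organ/body weight indexes, body weight, and 24 h water and food intake (g/g body weight) compared with vehicle controls.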

Mus musculus [6] = test: Induction of bone formation in SAMP6 mouse right femora assessed as trabecular bone volume percentage at 30 mg/kg/day, po measured after 3 months by bone histomorphometry; type: functional, Trabecula; method in brief: as §1
Mus musculus [7] = test: Toxicity in SAMP6 mouse assessed as pathological changes in liver at 30 mg/kg/day, po after 3 months by histomorphology; type: organism-based; parameters: route oral; details: in vivo; method in brief: as §3
Mus musculus [8] = test: Induction of BMP2 expression in SAMP6 mouse osteoblast at 30 mg/kg/day, po after 3 months by immunohistochemical analysis; type: functional, organism-based
Method in brief: (§4)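 SAMP6 mice, 5 months old, male and female, n = 5 per group (3 male, 2 female). Dosed by gavage with compound suspended in 0.5% methylcellulose daily for 3 months; the vehicle group received methylcellulose only. Proximal third of the left femur fixed in 4% neutral paraformaldehyde for 24 h, decalcified in 10% EDTA at 4 °C for 4 weeks, then frozen-sectioned at 5 μm. Stained with rabbit polyclonal anti-BMP-2 and an alkaline phosphatase secondary. BMP-2-positive area was taken as a percentage of bone tissue area, averaged over five fields below the epiphyseal plate.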

Mus musculus [9] = test: Induction of bone mineral density in SAMP6 mouse assessed as left hind leg BMD at 30 mg/kg/day, po measured after 3 months; type: functional; method in brief: as §2
Mus musculus [10] = test: Toxicity in SAMP6 mouse assessed as change in 24 hrs food consumption at 30 mg/kg/day, po after 3 months; type: organism-based; parameters: route oral; details: in vivo; method in brief: as §3
Mus musculus [11] = test: Toxicity in SAMP6 mouse assessed as pathological changes in lung at 30 mg/kg/day, po after 3 months by histomorphology; type: organism-based; parameters: route oral; details: in vivo; method in brief: as §3
Mus musculus [12] = test: Induction of bone mineral density in SAMP6 mouse assessed as spine BMD at 30 mg/kg/day, po measured after 3 months; type: functional; method in brief: as §2
Mus musculus [13] = test: Toxicity in SAMP6 mouse assessed as pathological changes in spleen at 30 mg/kg/day, po after 3 months by histomorphology; type: organism-based; parameters: route oral; details: in vivo; method in brief: as §3
Mus musculus [14] = test: Induction of BMP2 expression in SAMP6 mouse osteoblast at 10 mg/kg/day, po after 3 months by immunohistochemical analysis; type: functional, organism-based; method in brief: as §4
Mus musculus [15] = test: Induction of bone formation in SAMP6 mouse right femora assessed as trabecular formation surface percentage at 30 mg/kg/day, po measured after 3 months by bone histomorphometry; type: functional, Trabecula; method in brief: as §1
Mus musculus [16] = test: Induction of bone mineral density in SAMP6 mouse assessed as whole body BMD at 10 mg/kg/day, po measured after 1 month; type: functional, organism-based; details: 30 mg/kg, in the assay text read “30 mg/kg/day” for “10 mg/kg/day”; method in brief: as §2
Mus musculus [17] = test: Induction of BMP2 expression in SAMP6 mouse cartilage cells at 30 mg/kg/day, po after 3 months by immunohistochemical analysis; type: functional, organism-based; method in brief: as §4
Mus musculus [18] = test: Toxicity in SAMP6 mouse assessed as change in 24 hrs water consumption at 30 mg/kg/day, po after 3 months; type: organism-based; parameters: route oral; details: in vivo; method in brief: as §3
Mus musculus [19] = test: Induction of BMP2 expression in SAMP6 mouse bone marrow stroma at 30 mg/kg/day, po after 3 months by immunohistochemical analysis; type: functional, organism-based; method in brief: as §4
Mus musculus [20] = test: Induction of bone mineral density in SAMP6 mouse assessed as whole body BMD at 30 mg/kg/day, po measured after 3 months; type: functional; method in brief: as §2
Mus musculus [21] = test: Induction of bone formation in SAMP6 mouse right femora assessed as trabecular resorption surface percentage at 30 mg/kg/day, po measured after 3 months by bone histomorphometry; type: functional, Trabecula; method in brief: as §1
[22] = Toxicity in po dosed Kunming mouse assessed as mortality treated for 3 days measured after 17 days; type: organism-based; details: in vivo
Method in brief: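 Male and female Kunming mice (18-21 g), six per group (three males, three females), were dosed orally at 500 or 700 (mg/kg)/day for 3 days. They were closely watched for deaths over the 3 dosing days and the following 14 days (17 days in total).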

Mus musculus [23] = test: Toxicity in SAMP6 mouse assessed as increase in body weight at 30 mg/kg/day, po after 3 months; type: organism-based; parameters: route oral; details: in vivo; method in brief: as §3
Mus musculus [24] = test: Toxicity in SAMP6 mouse assessed as pathological changes in heart at 30 mg/kg/day, po after 3 months by histomorphology; type: organism-based; parameters: route oral; details: in vivo; method in brief: as §3
Mus musculus [25] = test: Induction of bone mineral density in SAMP6 mouse assessed as whole body BMD at 30 mg/kg/day, po measured after 2 months

For COc1cc2cc(C(=O)C[S+](C)[O-])sc2cc1OC (stereo not given), the Activity [1] was 13.5%.
For C[S+]([O-])CC(=O)c1cc2ccccc2s1 (stereo not given), the Activity (Mus musculus [2]) was 5.85 µm, the Activity (Mus musculus [3]) was “Active” and the Activity (Mus musculus [4]) was “Active”. For the same compound, the Activity (Mus musculus [5]) was “Non-toxic”, the Activity (Mus musculus [6]) was 5.95% and the Activity (Mus musculus [7]) was “Non-toxic”. The Activity (Mus musculus [8]) was “Active”, the Activity (Mus musculus [9]) was 0.05 g/cm2 and the Activity (Mus musculus [10]) was “Non-toxic”. For the same compound, the Activity (Mus musculus [11]) was “Non-toxic”, the Activity (Mus musculus [12]) was 0.09 g/cm2 and the Activity (Mus musculus [13]) was “Non-toxic”. For the same compound, the Activity (Mus musculus [14]) was “Active”, the Activity (Mus musculus [15]) was 5.13% and the Activity (Mus musculus [16]) was “Active”. The Activity (Mus musculus [17]) was “inactive”, the Activity (Mus musculus [18]) was “Non-toxic” and the Activity (Mus musculus [19]) was “Active”. The Activity (Mus musculus [20]) was 0.072 g/cm2, the Activity (Mus musculus [21]) was 6.45% and the LD50 at 408 h [22] was greater than 700 mg/kg. The Activity (Mus musculus [23]) was “Non-toxic”, the Activity [1] was 19.7% and the Activity (Mus musculus [24]) was “Non-toxic”.
O=C(/C=C/c1ccccc1)c1cc2ccccc2s1 showed an Activity [1] of 15.4%.
Compound CCOC(=O)c1cc2ccccc2o1 has an Activity [1] of 7.1%.
With C[S+]([O-])CC(=O)c1cc2ccccc2o1 (stereo not given) the Activity [1] was 3.9%.
With COc1cc2cc(C(C)=O)sc2cc1OC the Activity [1] was 37.1%.
For COc1ccc(/C=C/C(=O)c2cc3ccccc3s2)cc1, the Activity (Mus musculus [2]) was 5.5 µm, the Activity (Mus musculus [5]) was “Non-toxic” and the Activity (Mus musculus [6]) was 8.94%. For the same compound, the Activity (Mus musculus [25]) was “Active”, the Activity (Mus musculus [7]) was “Non-toxic” and the Activity (Mus musculus [8]) was “Active”. The Activity (Mus musculus [9]) was 0.05 g/cm2, the Activity (Mus musculus [10]) was “Non-toxic” and the Activity (Mus musculus [11]) was “Non-toxic”. For the same compound, the Activity (Mus musculus [12]) was 0.089 g/cm2, the Activity (Mus musculus [13]) was “Non-toxic” and the Activity (Mus musculus [14]) was “Active”. The Activity (Mus musculus [15]) was 6.54%, the Activity (Mus musculus [16]) was “Active” and the Activity (Mus musculus [17]) was “inactive”. The Activity (Mus musculus [18]) was “Non-toxic”, the Activity (Mus musculus [19]) was “Active” and the Activity (Mus musculus [20]) was 0.07 g/cm2. The Activity (Mus musculus [21]) was 6.29%, the LD50 at 408 h [22] was greater than 500 mg/kg and the Activity (Mus musculus [23]) was “Non-toxic”. The Activity [1] was 27.3% and the Activity (Mus musculus [24]) was “Non-toxic”.
Work on CCOC(=O)c1ccc2sc(C(=O)/C=C/c3ccc(OC)c(OC)c3)cc2c1 yielded an Activity [1] of -9.6%.
With CCOC(=O)c1ccc2sc(C(=O)/C=C/c3ccc(OC)cc3)cc2c1 the Activity [1] was 1.7%.
For CCOC(=O)c1cc2cccc(OC)c2o1, the Activity [1] was 12.4%.
In the case of CCOC(=O)c1ccc2sc(C(=O)/C=C/c3ccc(OC)c(OC)c3OC)cc2c1, the Activity [1] was -21.5%.
Compound CCOC(=O)c1cc2c(Cl)cccc2s1 has an Activity [1] of -0.6%.
For O=C(/C=C/c1ccccc1Cl)c1cc2ccccc2o1, the Activity [1] was 1.8%.
For O=C(/C=C/c1ccccc1Cl)c1cc2ccccc2s1, the Activity [1] was 2%.
Work on COC(=O)c1ccc2sc(C(C)=O)cc2c1 yielded an Activity [1] of 41.4%.
